Laboratory results from ChEMBL document CHEMBL4229558, “Elongation of the Hydrophobic Chain as a Molecular Switch: Discovery of Capsaicin Derivatives and Endogenous Lipids as Potent Transient Receptor Potential Vanilloid Channel 2 Antagonists” (J Med Chem, 2018).
Activity calls are given as the source filed them. No cut-off for these calls is given here.

Tests used:
[1] = target: T1, Transient receptor potential cation channel subfamily V member 2 (Rattus norvegicus, UniProt Q9WUD2); assay: Antagonist activity at recombinant rat TRPV2 expressed in HEK293 cells assessed as inhibition of LPC-induced Ca2+ levels preincubated for 5 mins followed by agonist addition by Fuo-4-AM based spectrofluorimetry; format: cell-based
T1 sequence (Q9WUD2 whole entry): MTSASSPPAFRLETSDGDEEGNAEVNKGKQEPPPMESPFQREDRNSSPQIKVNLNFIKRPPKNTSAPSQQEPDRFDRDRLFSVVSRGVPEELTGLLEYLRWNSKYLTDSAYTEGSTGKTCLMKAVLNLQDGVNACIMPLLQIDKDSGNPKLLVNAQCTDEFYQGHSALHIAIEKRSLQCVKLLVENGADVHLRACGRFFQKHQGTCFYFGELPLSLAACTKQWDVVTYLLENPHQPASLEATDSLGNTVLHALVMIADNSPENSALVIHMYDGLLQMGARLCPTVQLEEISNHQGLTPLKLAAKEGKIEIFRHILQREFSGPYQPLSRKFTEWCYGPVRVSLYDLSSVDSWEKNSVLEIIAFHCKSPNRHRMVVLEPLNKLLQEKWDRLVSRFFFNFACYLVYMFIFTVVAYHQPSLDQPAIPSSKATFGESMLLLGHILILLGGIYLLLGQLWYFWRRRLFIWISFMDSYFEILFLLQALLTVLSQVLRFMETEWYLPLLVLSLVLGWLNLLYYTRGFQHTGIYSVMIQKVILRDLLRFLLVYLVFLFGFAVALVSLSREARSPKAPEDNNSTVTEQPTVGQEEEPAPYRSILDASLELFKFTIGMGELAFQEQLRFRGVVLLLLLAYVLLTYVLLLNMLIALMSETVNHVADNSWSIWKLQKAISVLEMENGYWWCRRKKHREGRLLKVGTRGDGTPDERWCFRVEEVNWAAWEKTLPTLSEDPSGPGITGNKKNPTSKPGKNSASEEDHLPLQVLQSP
How it was run: (§1)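 HEK-293 cells heterologously expressing rat TRPV2, fluorometric intracellular Ca2+ assay. Cells are preincubated 5 min with varying test concentrations, then challenged with LPC (3 µM) or CBD (2 µM). Inhibition of the agonist-evoked [Ca2+]i rise gives IC50 (µM).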

[2] = target: T1, Transient receptor potential cation channel subfamily V member 2; assay: Antagonist activity at recombinant rat TRPV2 expressed in HEK293 cells assessed as inhibition of CBD-induced Ca2+ levels preincubated for 5 mins followed by agonist addition by Fuo-4-AM based spectrofluorimetry; format: cell-based; how it was run: as §1
[3] = target: T2, Transient receptor potential cation channel subfamily V member 2 (Rattus norvegicus) (UniProt Q9WUD2); assay: Non-competitive antagonist activity at recombinant rat TRPV2 expressed in HEK293 cells assessed as inhibition of CBD-induced Ca2+ levels preincubated for 5 mins followed by agonist addition by Fuo-4-AM dependent spectrofluorimetry based Schild analysis; format: cell-based
T2 sequence (whole entry): T1 sequence (Q9WUD2 whole entry)
How it was run: (§2)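 Schild analysis in rat TRPV2-HEK-293 cells by fluorometric Ca2+ assay. Full LPC or CBD concentration–response curves are run at increasing antagonist concentrations. Each agonist concentration is expressed as percent of its effect at 2x10-4 M without antagonist.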

[4] = target: T2, Transient receptor potential cation channel subfamily V member 2 (Rattus norvegicus); assay: Non-competitive antagonist activity at recombinant rat TRPV2 expressed in HEK293 cells assessed as inhibition of LPC-induced Ca2+ levels preincubated for 5 mins followed by agonist addition by Fuo-4-AM dependent spectrofluorimetry based Schild analysis; format: cell-based; how it was run: as §2
[5] = target: Transient receptor potential cation channel subfamily V member 1 (Homo sapiens, UniProt Q8NER1); assay: Agonist activity at recombinant human TRPV1 expressed in HEK293 cells assessed as induction of Ca2+ levels by Fuo-4-AM based spectrofluorimetry
Chain of Transient receptor potential cation channel subfamily V member 1 (Q8NER1 whole entry): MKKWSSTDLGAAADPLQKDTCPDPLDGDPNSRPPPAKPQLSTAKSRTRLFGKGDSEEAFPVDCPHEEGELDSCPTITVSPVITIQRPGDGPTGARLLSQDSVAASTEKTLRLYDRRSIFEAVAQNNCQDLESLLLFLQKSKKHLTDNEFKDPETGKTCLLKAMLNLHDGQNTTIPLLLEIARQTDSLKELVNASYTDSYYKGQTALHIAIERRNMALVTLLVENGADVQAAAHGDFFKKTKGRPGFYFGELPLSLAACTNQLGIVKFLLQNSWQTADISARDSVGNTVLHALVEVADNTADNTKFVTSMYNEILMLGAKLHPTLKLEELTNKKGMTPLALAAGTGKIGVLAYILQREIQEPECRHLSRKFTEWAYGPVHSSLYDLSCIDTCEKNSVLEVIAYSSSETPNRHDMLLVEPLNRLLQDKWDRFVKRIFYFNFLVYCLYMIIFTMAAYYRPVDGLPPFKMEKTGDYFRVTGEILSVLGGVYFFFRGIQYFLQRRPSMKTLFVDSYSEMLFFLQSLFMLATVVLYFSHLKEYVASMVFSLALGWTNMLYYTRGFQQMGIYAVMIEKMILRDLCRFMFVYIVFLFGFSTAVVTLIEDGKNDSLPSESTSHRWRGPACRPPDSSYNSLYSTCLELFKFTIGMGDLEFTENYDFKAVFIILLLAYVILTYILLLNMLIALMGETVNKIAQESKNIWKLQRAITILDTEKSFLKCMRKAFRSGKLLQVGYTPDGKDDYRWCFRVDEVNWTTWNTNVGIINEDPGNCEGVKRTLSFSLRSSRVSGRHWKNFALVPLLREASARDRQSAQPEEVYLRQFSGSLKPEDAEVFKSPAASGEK

| Compound | IC50 [1] [µM] | IC50 [2] [µM] | inhibition [3] | inhibition [4] | EC50 [5] [µM] |
| --- | --- | --- | --- | --- | --- |
| CCCCCC[C@H](C/C=C\CCCCCCCCSCCC(=O)NCc1ccc(O)c(OC)c1)OC(=O)Cc1ccccc1 | > 10 | – | – | – | – |
| CCCCCCCCCCCCCCCCSC[C@H](N)C(=O)NCc1ccc(O)c(OC)c1 | 1.4 | – | – | – | – |
| CCCCCC/C=C\CCCCCCCC(=O)NCCO | 3.5 | 1.7 | – | – | – |
| CCCCCCC(=O)C/C=C/CCCCCCCC(=O)NCc1ccc(O)c(OC)c1 | > 10 | 4.4 | – | – | – |
| CCCCCC[C@@H](O)C/C=C\CCCCCCCC[Se]CCC(=O)NCc1ccc(O)c(OC)c1 | > 10 | 1.4 | Active | – | – |
| CCCCCC[C@@H](O)C/C=C\CCCCCCCCSCCC(=O)NCc1ccc(O)c(OC)c1 | > 10 | – | – | – | – |
| CCCCCCCC/C=C\CCCCCCCCSCCC(=O)NCc1ccc(O)c(OC)c1 | 2.5 | – | – | – | – |
| CCCCCCCCCCCCCCCC(N)=O [PALMITAMIDE] | > 10 | > 10 | – | – | – |
| CCCCCCCCCCCCCCCC(=O)O [PALMITIC ACID] | > 10 | > 10 | – | – | – |
| CCCCCCCC/C=C\CCCCCCCC(=O)O [OLEIC ACID] | > 10 | > 10 | – | – | – |
| CCCCC/C=C\C/C=C\CCCCCCCCCCCC(=O)O | > 10 | > 10 | – | – | – |
| CCCCCCCCCCCCCCCCCC(=O)NCc1ccc(O)c(OC)c1 | > 10 | > 10 | – | – | – |
| CCCCCCCC/C=C\CCCCCCCC(N)=O [OLEAMIDE] | 2.1 | 2.1 | – | – | – |
| CCCCC/C=C\C/C=C\CCCCCCCCSCCC(=O)NCc1ccc(O)c(OC)c1 | 1.4 | 2.8 | – | – | – |
| CC/C=C\C/C=C\C/C=C\C/C=C\C/C=C\CCCC(=O)NCCO | > 10 | 2.3 | – | – | – |
| CCCCCCCCCCCCCCCC[Se]C[C@H](N)C(=O)NCc1ccc(O)c(OC)c1 | 1.2 | – | – | – | – |
| CCCCCCCC/C=C\CCCCCCCCCCCC(=O)NCCO | 0.74 | > 10 | – | Active | – |
| CCCCCCCC/C=C\CCCCCCCCCCCC(=O)NCc1ccc(O)c(OC)c1 | 0.49 | 1.5 | – | – | – |
| CCCCCCCC/C=C\CCCCCCCC(=O)NCc1ccc(O)c(OC)c1 [OLVANIL] | 0.16 | 1.7 | Active | Active | – |
| CCCCCCCCCCCCCCCCCCCC(=O)O [ARACHIDIC ACID] | > 10 | > 10 | – | – | – |
| CCCCCCCCCCCCCCCCOC(=O)CSC[C@H](N)C(=O)NCc1ccc(O)c(OC)c1 | 1.4 | – | – | – | – |
| CCCCCCCC/C=C\CCCCCCCC(=O)N/N=C/c1ccc(O)c(OC)c1 | 0.12 | 3 | – | – | – |
| CCCCCCCCCCCCCCCCCCCC(N)=O | > 10 | > 10 | – | – | – |
| CCCCCC[C@H](C/C=C\CCCCCCCC[Se]CCC(=O)NCc1ccc(O)c(OC)c1)OC(=O)Cc1ccccc1 | > 10 | 2.3 | – | – | – |
| CCCCCCC(=O)CC(O)CCCCCCCCC(=O)NCc1ccc(O)c(OC)c1 (configuration not stated) | > 10 | > 10 | – | – | – |
| CCCCCCCCCCCCCCCCCCCC(=O)NCCO | > 10 | > 10 | – | – | – |

| Compound | IC50 [1] [µM] | IC50 [2] [µM] | inhibition [3] | inhibition [4] | EC50 [5] [µM] |
| --- | --- | --- | --- | --- | --- |
| CCCCC/C=C\C/C=C\C/C=C\C/C=C\CCCC(=O)O [ARACHIDONIC ACID] | > 10 | > 10 | – | – | – |
| CCCCCCCCCCCCCCCCOC(=O)CSCCC(=O)NCc1ccc(O)c(OC)c1 | > 10 | – | – | – | – |
| CCCCC/C=C\C/C=C\CCCCCCCC(=O)NCCO [LINOLEOYLETHANOLAMIDE] | 1.4 | 0.65 | – | – | – |
| CC/C=C\C/C=C\C/C=C\C/C=C\C/C=C\C/C=C\CCC(=O)NCCO | > 10 | 1.63 | – | – | – |
| CCCCC/C=C\C/C=C\CCCCCCCCCCCC(=O)NCc1ccc(O)c(OC)c1 | 0.82 | 1.8 | – | – | – |
| CCCCCCCC/C=C\CCCCCCCCSC[C@H](N)C(=O)NCc1ccc(O)c(OC)c1 | 1.9 | – | – | – | – |
| CCCCCCCCCCCCCCCC(=O)NCCO [PALMIDROL] | > 10 | > 10 | – | – | – |
| CCCCCCCCCCCCCCCCSCCC(=O)NCc1ccc(O)c(OC)c1 | 3.8 | – | – | – | – |
| CCCCCCCCCCCCCCCC[Se]CCC(=O)NCc1ccc(O)c(OC)c1 | 4.3 | – | – | – | – |
| CCCCC/C=C\C/C=C\CCCCCCCC(N)=O | 2.2 | 1.2 | – | – | – |
| CCCCCCCCCCCCCCCC(=O)NCc1ccc(O)c(OC)c1 | > 10 | > 10 | – | – | – |
| CCCCCCCC/C=C\CCCCCCCC[Se]CCC(=O)NCc1ccc(O)c(OC)c1 | 1.8 | 3.2 | – | – | – |
| CCCCCCCCCCCCCCCC(=O)N/N=C/c1ccc(O)c(OC)c1 | 0.28 | 6 | – | – | – |
| CCCCCCCC/C=C\CCCCCCCCCCCC(=O)O [ERUCIC ACID] | > 10 | > 10 | – | – | – |
| CCCCCCCCCCCCCCCCCCCC(=O)NCc1ccc(O)c(OC)c1 | 3.1 | > 10 | – | – | – |
| CCCCC/C=C\C/C=C\C/C=C\C/C=C\CCCC(=O)NCCO [ANANDAMIDE] | 8.6 | 0.96 | – | – | – |
| CCCCCC[C@@H](O)C/C=C/CCCCCCCC(=O)NCc1ccc(O)c(OC)c1 | > 10 | 7.5 | – | – | – |
| CCCCCCCC/C=C\CCCCCCCC(=O)NCCO [OLEOYLETHANOLAMIDE] | 1.8 | 5.4 | – | – | – |
| CCCCCCCCCCCCCCCCCC(=O)NCCO [N-(2-HYDROXYETHYL)STEARAMIDE] | > 10 | > 10 | – | – | – |
| CCCCC/C=C\C/C=C\CCCCCCCC(=O)NCc1ccc(O)c(OC)c1 | 2.6 | 2.1 | – | – | – |
| CCCCCCCC/C=C\CCCCCCCCCCCC(N)=O | 0.67 | 7.1 | – | – | – |
| NCCOB(c1ccccc1)c1ccccc1 | – | – | – | – | 129 |
| CCCCCCCC/C=C\CCCCCCCC[Se]C[C@H](N)C(=O)NCc1ccc(O)c(OC)c1 | 1.7 | 0.98 | Active | Active | – |
| CCCCC/C=C\C/C=C\CCCCCCCC[Se]CCC(=O)NCc1ccc(O)c(OC)c1 | 1.4 | 2.3 | – | – | – |
| CCCCCCCCCCCCCCCCCC(N)=O [OCTADECANOIC ACID AMIDE] | > 10 | > 10 | – | – | – |
